From ChEMBL document CHEMBL4014350, “Alkoxyurea-Based Histone Deacetylase Inhibitors Increase Cisplatin Potency in Chemoresistant Cancer Cell Lines” (J Med Chem, 2017)

Columns and labels:
CAL-27 [1] = assay: Potentiation of 1 uM cisplatin-induced cytotoxicity against human CAL27 cells assessed as decrease in cell viability by measuring combination index at 500 uM preincubated for 48 hrs followed by cisplatin treatment measured after 72 hrs by MTT assay; assay type: functional
Summary of the method: (§1)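 HDAC inhibitor was added 48 h before cisplatin, then cells were exposed to cisplatin for 72 h and viability was read by MTT assay. Combination index was computed by the Chou–Talalay method: CI > 1 is antagonism, CI = 1 additive, CI < 0.9 synergism. Points with fraction affected below 0.20 were flagged.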

A2780 = assay: Antiproliferative activity against human A2780 cells measured after 72 hrs by MTT assay; assay type: functional, cell-based; conditions: A2780, 72 h
[2] = biological target: T1, Histone deacetylase 1/6 (Homo sapiens) (UniProt Q13547+Q9UBN7); assay: Inhibition of HDAC1/HDAC6 in human Cal27CisR cells assessed as potentiation of 3.16 uM cisplatin-induced cytotoxicity by measuring combination index at 600 nM preincubated for 48 hrs followed by cisplatin treatment measured after 72 hrs by MTT assay
CAL-27 [3] = assay: Potentiation of 5 uM cisplatin-induced cytotoxicity against human CAL27 cells assessed as decrease in cell viability by measuring combination index at 600 uM preincubated for 48 hrs followed by cisplatin treatment measured after 72 hrs by MTT assay; assay type: functional; conditions: in the assay text read “at 600 nM” for “at 600 uM”; summary of the method: as §1
CAL-27 [4] = assay: Potentiation of 5 uM cisplatin-induced cytotoxicity against human CAL27 cells assessed as decrease in cell viability by measuring combination index at 700 uM preincubated for 48 hrs followed by cisplatin treatment measured after 72 hrs by MTT assay; assay type: functional; conditions: in the assay text read “at 700 nM” for “at 700 uM”; summary of the method: as §1
[5] = biological target: T1, Histone deacetylase 1/6 (Homo sapiens); assay: Inhibition of HDAC1/HDAC6 in human Cal27CisR cells assessed as potentiation of 20 uM cisplatin-induced cytotoxicity by measuring combination index at 600 nM preincubated for 48 hrs followed by cisplatin treatment measured after 72 hrs by MTT assay
[6] = biological target: T1, Histone deacetylase 1/6 (Homo sapiens); assay: Inhibition of HDAC1/HDAC6 in human Cal27CisR cells assessed as potentiation of 20 uM cisplatin-induced cytotoxicity by measuring combination index at 500 nM preincubated for 48 hrs followed by cisplatin treatment measured after 72 hrs by MTT assay
[7] = biological target: T1, Histone deacetylase 1/6 (Homo sapiens); assay: Inhibition of HDAC1/HDAC6 in human Cal27CisR cells assessed as potentiation of 1 uM cisplatin-induced cytotoxicity by measuring combination index at 800 uM preincubated for 48 hrs followed by cisplatin treatment measured after 72 hrs by MTT assay; assay type: cell-based
Summary of the method: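 Cal27CisR cells preincubated 48 h with the HDAC inhibitor, then exposed to cisplatin for 72 h. Viability read by MTT. Combination index calculated by the Chou–Talalay method: CI > 1 antagonism, CI = 1 additive, CI < 0.9 synergism. Points with fraction affected below 0.20 are flagged. Values are the mean of three experiments.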

[8] = Inhibition of HDAC in human A2780 cells using Boc-Lys(epsilon-Ac)-AMC as substrate preincubated for 18 hrs followed by substrate addition measured after 3 hrs by fluorescence assay; assay type: cell-based
Homo sapiens [9] = species: Homo sapiens; assay: Selectivity ratio of IC50 for recombinant human N-terminal GST-tagged/C-terminal His-tagged HDAC4 to IC50 for full length human recombinant N-terminal GST-tagged HDAC6 expressed in baculovirus infected sf9 cells
Summary of the method: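 Ratio of isolated-enzyme IC50 values. The HDAC4 IC50 was determined in duplicate by an external contract service. The HDAC6 IC50 was the mean ± SD of three independent experiments.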

[10] = Inhibition of HDAC in human Cal27CisR cells using Boc-Lys(epsilon-Ac)-AMC as substrate preincubated for 18 hrs followed by substrate addition measured after 3 hrs by fluorescence assay; assay type: cell-based
[11] = biological target: T1, Histone deacetylase 1/6 (Homo sapiens); assay: Inhibition of HDAC1/HDAC6 in human Cal27CisR cells assessed as potentiation of 5 uM cisplatin-induced cytotoxicity by measuring combination index at 700 uM preincubated for 48 hrs followed by cisplatin treatment measured after 72 hrs by MTT assay; assay type: cell-based
Summary of the method: (§2)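 Cal27 and cisplatin-resistant Cal27CisR cells were preincubated with the HDAC inhibitor for 48 h, then given cisplatin in combination. Viability was read by MTT after 72 h. The combination index was computed by the Chou–Talalay method: CI > 1 is antagonism, CI = 1 is additive, and CI < 0.9 is synergism. Points with fraction affected below 0.20 were flagged.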

Histone deacetylase 1 = Histone deacetylase 1 (Homo sapiens, UniProt Q13547); assay: Inhibition of recombinant full length human C-terminal FLAG/His-tagged HDAC1 expressed in baculovirus infected sf9 cells using Z-(Ac)Lys-AMC as substrate measured after 90 mins by fluorescence assay
Homo sapiens [12] = species: Homo sapiens; assay: Selectivity index, ratio of IC50 for human recombinant HDAC8 to IC50 for full length human recombinant N-terminal GST-tagged HDAC6 expressed in baculovirus infected sf9 cells
Summary of the method: (§3)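 Ratio of isolated-enzyme IC50 values. HDAC1, HDAC6 and HDAC8 IC50s were each the mean ± SD of three independent experiments.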

Homo sapiens [13] = species: Homo sapiens; assay: Selectivity ratio of IC50 for HDAC in human A2780 cells to IC50 for HDAC in human A2780CisR cells; assay type: cell-based
Homo sapiens [14] = species: Homo sapiens; assay: Selectivity index, ratio of IC50 for recombinant full length human C-terminal FLAG/His-tagged HDAC1 expressed in baculovirus infected sf9 cells to IC50 for full length human recombinant N-terminal GST-tagged HDAC6 expressed in baculovirus infected sf9 cells; summary of the method: as §3
CAL-27 [15] = assay: Potentiation of 0.5 uM cisplatin-induced cytotoxicity against human CAL27 cells assessed as decrease in cell viability measuring combination index at 700 uM preincubated for 48 hrs followed by cisplatin treatment measured after 72 hrs by MTT assay; assay type: functional; conditions: in the assay text read “at 700 nM” for “at 700 uM”; summary of the method: as §2
CAL-27 [16] = assay: Potentiation of 0.5 uM cisplatin-induced cytotoxicity against human CAL27 cells assessed as decrease in cell viability measuring combination index at 600 uM preincubated for 48 hrs followed by cisplatin treatment measured after 72 hrs by MTT assay; assay type: functional; conditions: in the assay text read “at 600 nM” for “at 600 uM”; summary of the method: as §2
[17] = biological target: T1, Histone deacetylase 1/6 (Homo sapiens); assay: Inhibition of HDAC1/HDAC6 in human Cal27CisR cells assessed as potentiation of 10 uM cisplatin-induced cytotoxicity by measuring combination index at 500 nM preincubated for 48 hrs followed by cisplatin treatment measured after 72 hrs by MTT assay
CAL-27 [18] = assay: Potentiation of 0.5 uM cisplatin-induced cytotoxicity against human CAL27 cells assessed as decrease in cell viability by measuring combination index at 800 uM preincubated for 48 hrs followed by cisplatin treatment measured after 72 hrs by MTT assay; assay type: functional; summary of the method: as §2
ONS-76 = assay: Antiproliferative activity against human ONS76 cells after 72 hrs by Celltiter-Glo assay; assay type: functional, cell-based; conditions: ONS-76, 72 h

T1 sequence (Q13547 whole entry, looked up): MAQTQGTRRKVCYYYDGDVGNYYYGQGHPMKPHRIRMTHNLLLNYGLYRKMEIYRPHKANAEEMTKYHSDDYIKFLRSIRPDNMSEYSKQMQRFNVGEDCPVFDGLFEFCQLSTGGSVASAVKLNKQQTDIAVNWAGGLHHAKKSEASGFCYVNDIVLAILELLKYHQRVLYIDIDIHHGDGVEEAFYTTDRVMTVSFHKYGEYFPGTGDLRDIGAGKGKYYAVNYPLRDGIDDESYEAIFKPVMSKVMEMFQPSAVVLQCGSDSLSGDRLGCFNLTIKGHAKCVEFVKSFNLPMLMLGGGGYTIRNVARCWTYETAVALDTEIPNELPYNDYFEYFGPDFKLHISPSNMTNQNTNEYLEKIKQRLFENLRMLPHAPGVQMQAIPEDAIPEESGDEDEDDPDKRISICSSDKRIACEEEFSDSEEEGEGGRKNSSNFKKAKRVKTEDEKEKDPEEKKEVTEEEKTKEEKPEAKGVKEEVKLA
T1 sequence (Q9UBN7 whole entry, looked up): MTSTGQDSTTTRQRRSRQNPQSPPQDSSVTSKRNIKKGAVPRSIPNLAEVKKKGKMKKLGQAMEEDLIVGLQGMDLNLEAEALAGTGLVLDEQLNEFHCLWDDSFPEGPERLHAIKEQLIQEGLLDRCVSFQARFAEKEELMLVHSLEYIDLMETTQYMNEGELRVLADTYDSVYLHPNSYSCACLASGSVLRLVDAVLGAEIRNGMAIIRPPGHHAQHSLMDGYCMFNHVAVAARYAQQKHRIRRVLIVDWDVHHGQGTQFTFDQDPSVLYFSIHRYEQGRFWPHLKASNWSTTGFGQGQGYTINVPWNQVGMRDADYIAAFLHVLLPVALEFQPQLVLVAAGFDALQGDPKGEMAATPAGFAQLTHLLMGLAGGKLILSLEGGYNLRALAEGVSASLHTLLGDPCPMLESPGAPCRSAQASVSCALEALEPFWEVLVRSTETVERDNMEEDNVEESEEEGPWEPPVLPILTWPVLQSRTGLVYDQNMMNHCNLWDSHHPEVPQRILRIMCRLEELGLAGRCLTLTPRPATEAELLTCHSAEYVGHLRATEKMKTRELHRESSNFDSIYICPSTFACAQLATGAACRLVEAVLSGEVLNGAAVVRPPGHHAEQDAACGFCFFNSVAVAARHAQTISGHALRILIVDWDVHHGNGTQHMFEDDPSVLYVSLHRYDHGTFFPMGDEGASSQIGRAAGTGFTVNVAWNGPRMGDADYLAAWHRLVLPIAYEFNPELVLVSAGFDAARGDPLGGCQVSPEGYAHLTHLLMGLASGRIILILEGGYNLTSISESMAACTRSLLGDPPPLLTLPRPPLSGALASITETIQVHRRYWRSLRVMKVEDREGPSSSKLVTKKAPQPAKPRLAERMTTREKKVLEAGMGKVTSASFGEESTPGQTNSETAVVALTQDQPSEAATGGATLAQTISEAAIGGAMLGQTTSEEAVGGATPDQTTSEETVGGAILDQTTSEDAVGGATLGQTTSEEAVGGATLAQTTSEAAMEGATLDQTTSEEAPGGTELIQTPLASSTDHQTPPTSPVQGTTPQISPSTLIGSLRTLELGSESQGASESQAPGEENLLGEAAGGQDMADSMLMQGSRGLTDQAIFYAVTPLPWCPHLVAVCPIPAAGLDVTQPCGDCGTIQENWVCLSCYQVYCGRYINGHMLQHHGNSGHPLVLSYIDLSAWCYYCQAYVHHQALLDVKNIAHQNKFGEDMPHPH
Chain of Histone deacetylase 1 (Q13547 whole entry): as the sequence (Q13547 whole entry, looked up) above

What does the source list for COc1cc(NC(=O)NOCCCCCC(=O)NO)c2ncccc2c1?
CI (CAL-27 [1]): 0.67; IC50 (A2780): 1200 nM; CI [2]: < 0.2; CI (CAL-27 [3]): 0.34; CI (CAL-27 [4]): 0.32; CI [5]: 0.37; CI [6]: 0.35; CI [7]: 0.81; IC50 [8]: 1000 nM; Ratio IC50 (Homo sapiens [9]): > 3500; IC50 [10]: 700 nM; CI [11]: 0.41; IC50 (Histone deacetylase 1): 51.9 nM; Ratio IC50 (Homo sapiens [12]): > 100; Ratio IC50 (Homo sapiens [13]): 2 to 3.4; Ratio IC50 (Homo sapiens [14]): < 15; CI (CAL-27 [15]): 0.97; CI (CAL-27 [16]): 0.77; CI [17]: 0.36; CI (CAL-27 [18]): 0.93; IC50 (ONS-76): 2670 nM

What does the source list for COc1cc(NC(=O)NOCCCCCC(=O)NO)c2nccc(C)c2c1?
CI (CAL-27 [1]): 0.37; IC50 (A2780): 1100 nM; CI [2]: 0.51; CI (CAL-27 [3]): 0.33; CI (CAL-27 [4]): 0.41; CI [5]: 0.21; CI [6]: 0.26; CI [7]: 1.09; IC50 [8]: 900 nM; Ratio IC50 (Homo sapiens [9]): > 3500; IC50 [10]: 500 nM; CI [11]: 0.21; IC50 (Histone deacetylase 1): 77.3 nM; Ratio IC50 (Homo sapiens [12]): > 100; Ratio IC50 (Homo sapiens [13]): 2 to 3.4; Ratio IC50 (Homo sapiens [14]): < 15; CI (CAL-27 [15]): 0.57; CI (CAL-27 [16]): 0.58; CI [17]: 0.25; CI (CAL-27 [18]): 0.51; IC50 (ONS-76): 590 nM

Which results are given for COc1cc(NC(=O)NOCCCCCC(=O)NO)c2nc(OC)cc(C)c2c1?
CI (CAL-27 [1]): 0.5; IC50 (A2780): 800 nM; CI [2]: 0.24; CI (CAL-27 [3]): 0.49; CI (CAL-27 [4]): 0.64; CI [5]: 0.19; CI [6]: 0.2; CI [7]: 0.65; IC50 [8]: 1700 nM; Ratio IC50 (Homo sapiens [9]): > 3500; IC50 [10]: 500 nM; CI [11]: 0.23; IC50 (Histone deacetylase 1): 43.2 nM; Ratio IC50 (Homo sapiens [12]): 550; Ratio IC50 (Homo sapiens [13]): 2 to 3.4; Ratio IC50 (Homo sapiens [14]): 15; CI (CAL-27 [15]): 0.7; CI (CAL-27 [16]): 0.66; CI [17]: 0.16; CI (CAL-27 [18]): 0.79; IC50 (ONS-76): 650 nM
